Measurements pooled from the literature.
Lines come from different studies, so protocols differ.
Target: Serine/threonine-protein kinase 3 (STK3, Homo sapiens, UniProt Q13188)
Residues used in one study (Q13188 1-491): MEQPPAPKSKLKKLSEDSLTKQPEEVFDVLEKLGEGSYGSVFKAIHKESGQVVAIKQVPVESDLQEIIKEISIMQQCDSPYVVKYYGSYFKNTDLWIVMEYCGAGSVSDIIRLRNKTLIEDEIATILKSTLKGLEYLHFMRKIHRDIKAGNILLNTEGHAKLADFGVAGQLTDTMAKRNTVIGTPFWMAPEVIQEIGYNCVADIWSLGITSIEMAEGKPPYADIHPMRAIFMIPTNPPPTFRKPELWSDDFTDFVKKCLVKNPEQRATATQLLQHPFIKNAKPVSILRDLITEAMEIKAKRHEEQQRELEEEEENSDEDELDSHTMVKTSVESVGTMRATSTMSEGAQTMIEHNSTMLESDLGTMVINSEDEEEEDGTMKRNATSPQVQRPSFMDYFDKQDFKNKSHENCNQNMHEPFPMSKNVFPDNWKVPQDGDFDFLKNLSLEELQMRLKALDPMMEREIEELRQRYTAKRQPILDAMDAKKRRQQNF

| SMILES | read-out | method | concentration | remaining binding [%] |
| --- | --- | --- | --- | --- |
| CN(c1ccnc(CNc2nc(Nc3ccc4c(c3)CC(=O)N4)ncc2C(F)(F)F)n1)S(C)(=O)=O | cell-free assay | competition with immobilised ligand | 1 µM | 46 |
| CNC(=O)[C@@H]1CC[C@@H](n2c(-c3ccc4cnccc4c3)nc3ccc(C(=O)NCc4cccc(C(N)=O)c4)cc32)C1 | binding | competition with immobilised ligand | 1 µM | 100 |
| CC(C)(O)c1cncc(-c2nc3ccc(F)cc3n2C2CC2)c1 | cell-free assay | competition with immobilised ligand | 1 µM | 100 |
| O=C(NCCCN1CCOCC1)c1ccc(Nc2nccc(-c3cc4ccccc4s3)n2)cc1 | binding | competition with immobilised ligand | 1 µM | 88 |
| CC(=O)Nc1c(C(C)=O)c(=O)n(C)c2nc(-c3ccc(Cl)cc3Cl)c(-c3ccc(Cl)cc3)cc12 | cell-free assay | competition with immobilised ligand | 1 µM | 100 |
| FC(F)(F)Oc1cccc(-c2cnc3ccc(-c4ccncc4)nn23)c1 | cell-free assay | competition with immobilised ligand | 5 µM | 58 |
| O=C(Nc1c[nH]nc1C(=O)NC1CCNCC1)c1cc(F)cc(F)c1 | binding | competition with immobilised ligand | 1 µM | 100 |
| CN([C@@H]1CCc2c(CC(=O)O)c3cc(S(C)(=O)=O)ccc3n2C1)S(=O)(=O)c1ccc(F)cc1 | cell-free assay | competition with immobilised ligand | 1 µM | 98 |
| CC1CCCN1c1nccc(-c2cnn3ncccc23)n1 (stereo not shown) | binding | – | 1 µM | 100 |
| COc1ncc2cc3ccccc3nc2c1C#N | cell-free assay | competition with immobilised ligand | 5 µM | 99 |
| Nc1ncc2c(n1)-c1c([nH]c3ccc(C#CC4CC4)cc13)CCCC2 | binding | competition with immobilised ligand | 1 µM | 87 |
| O=C(c1ccc(Nc2nccc(-c3cc4ccccc4s3)n2)cc1)N1CCC(N2CCCC2)CC1 | binding | competition with immobilised ligand | 1 µM | 100 |
| N[C@@H]1CCN(c2nccc(-c3cnn4ncccc34)n2)C1 | binding | – | 1 µM | 98 |
| c1cncc(-c2cccc(Nc3nccc(NC4CCCCC4)n3)c2)c1 | binding | competition with immobilised ligand | 10 µM | 12 |
| C[C@H]1CCN(c2nccc(-c3cnn4ncccc34)n2)C1 | binding | – | 1 µM | 92 |
| Cc1c(NC(=O)c2cc(C(N)=O)nc3cc(F)ccc23)c(C(F)(F)F)nn1Cc1ccc(C#N)cc1 | cell-free assay | competition with immobilised ligand | 1 µM | 96 |
| CN(CCCC(F)(F)F)c1nccc(-c2cnn3ncccc23)n1 | binding | – | 1 µM | 100 |
| COc1ccc2c(c1)O[C@@H](c1ccc(OC)c(OC)c1)C[C@H]2NC(=O)C1(c2ccc3c(c2)OC(F)(F)O3)CC1 | cell-free assay | competition with immobilised ligand | 1 µM | 96 |
| c1cnn2ncc(-c3ccnc(N4CCC45COC5)n3)c2c1 | binding | – | 1 µM | 81 |
| O=C(NCCCN1CCOCC1)c1ccc(Nc2ncc(Cl)c(-c3ccc(Cl)s3)n2)cc1 | binding | competition with immobilised ligand | 1 µM | 12 |
| C[C@H](c1ccnc(Nc2nc3ccc(-c4cc(N(C)C)ncn4)cc3[nH]2)c1)N1CCN(C(=O)CC(F)(F)F)CC1 | cell-free assay | competition with immobilised ligand | 0.1 µM | 93 |
| CN(C)c1nccc(-c2cnn3ncccc23)n1 | binding | – | 1 µM | 100 |
